High-throughput results (PubChem BioAssay)
An excerpt weighted towards active compounds, which were near 3.9% of everything screened.
OX1R antag-1 = OX1R (human) antagonism; O43613; OX1R-expressing cells, FRET antagonist read-out; inhibition, % at 6.6 µM; 1.8% of 330,000 active; AID 485270; in the data active means inhibition mostly above about 38%, no sharp cut-off; inactive means mostly below about 40%;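 further: 0% = agonist challenge alone and 100% = reference antagonist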
Target sequence (O43613 whole entry, looked up): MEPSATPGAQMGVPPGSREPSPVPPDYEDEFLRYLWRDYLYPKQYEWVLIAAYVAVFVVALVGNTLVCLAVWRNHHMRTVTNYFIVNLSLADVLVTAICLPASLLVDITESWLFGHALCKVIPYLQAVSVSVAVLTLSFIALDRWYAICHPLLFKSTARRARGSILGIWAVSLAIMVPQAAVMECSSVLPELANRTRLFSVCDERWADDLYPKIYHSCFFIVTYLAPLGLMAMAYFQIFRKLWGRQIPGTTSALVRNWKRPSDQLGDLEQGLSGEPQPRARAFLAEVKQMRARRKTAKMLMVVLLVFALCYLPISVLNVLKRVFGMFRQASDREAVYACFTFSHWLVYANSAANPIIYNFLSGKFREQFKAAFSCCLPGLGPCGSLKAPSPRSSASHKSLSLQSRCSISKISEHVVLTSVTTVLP
OX1R antag-2 = blocks the human orexin 1 receptor. AID 434989. O43613. inhibition, % at 5 µM. 0.43% of 330,000 active. CHO/OX1R cells, Fluo-8 calcium fluorescence, orexin A;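 active means inhibition above its plate's threshold, mean inhibition of all tested compounds on the plate plus 3 SD, cut at about 37% in these data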;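 further: 0% = orexin A challenge wells and 100% = SB-334867-A antagonist wells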
TAAR1 agonist = agonists of human TAAR1 | Q96RJ0 | CHO RD-HGA16 TAAR1, Fluo-8 calcium fluorescence; vehicle wells 0%, saturating PEA agonist 100% | activation, % at 3 µM | 0.99% of 360,000 active;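 active means activation above the mean activation of all test compounds in the run plus 3 SD, cut at about 38% in these data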
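System: CHO-derived RD-HGA16 cells with stable Gα16 and human TAAR1 / Times: 17-24 h plating, Fluo-8 75 min 37 °C, 30 min RT / Technique: calcium-sensitive Fluo-8 signal, excitation 470-495, emission 515-575 nm / Measure: % activation relative to PEA EC100 response / Benchmarks: DMSO and PEA EC100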
CHO parental Ca = signal in parental CHO cells, OX1R antagonist counter-screen. parental CHO-K1, ATP-induced calcium, Fluo-8 fluorescence. inhibition, % at 5.6 µM. 0.63% of 330,000 active;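 active means inhibition above that plate's mean sample inhibition plus 3 SD, cut at about 26% in these data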;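 further: 0% = ATP-challenged DMSO wells and 100% = DMSO wells without ATP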
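Assay system – parental CHO cells · Reagent – ATP stimulus · Detection – intracellular calcium via Fluo-8 no-wash fluorescent dye · Evaluation – percent inhibition of ATP-evoked calcium rise, normalized to controls · Controls – ATP wells versus no-ATP DMSO wells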
TAAR1 antag = human TAAR1 antagonism. Q96RJ0. CHO RD-HGA16 TAAR1, Fluo-8 calcium fluorescence, antagonist. inhibition, % at 3 µM. 1.5% of 360,000 active;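 active means inhibition above a per-plate cutoff, the mean inhibition of test compounds on that plate plus 3 SD, cut at about 49% in these data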;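 further: 0% = DMSO plus EC80 beta-PEA response and 100% = DMSO alone without agonist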
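System: RD-HGA16 CHO cells with stable hTAAR1 and Gα16 | Probe or stimulus: EC80 β-phenethylamine stimulus | Dosing: 3 µM, single point | Times: Dye loading 75 min at 37 °C, then 30 min room temperature | Measured by: Fluo-8 calcium-sensitive fluorescence | Read-out basis: % inhibition of agonist calcium response | Replicates: n of 1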
* hit, by the source's call.

What do the screens show for `Cc1cc(Cl)ccc1NC(=S)NCCC(c1ccccc1)c1ccccc1`?
OX1R antag-1: 52; OX1R antag-2: 45*; TAAR1 agonist: 9; CHO parental Ca: 37*; TAAR1 antag: 36

How did N#CC(C#N)=C1C=CC=CN1/C(=C\c1ccco1)C(=O)c1ccc(Br)cc1 do in these assays?
OX1R antag-1: 61*; OX1R antag-2: 24; TAAR1 agonist: 5; CHO parental Ca: 49*; TAAR1 antag: 37

What do the screens show for `CN1CCCCC(NC(=O)c2ccc(F)cc2)C1=O` (stereo not given)?
TAAR1 agonist: 1; TAAR1 antag: -3

How did CCn1c(SCC(=O)NC2CCCc3ccccc32)nnc1-c1ccncc1 (stereo not given) do in these assays?
OX1R antag-1: 3; OX1R antag-2: -19; TAAR1 agonist: 2; CHO parental Ca: -9; TAAR1 antag: 1

What do the screens show for `COC(=O)c1ccc(-c2n[nH]c(=O)c3ccccc23)cc1`?
OX1R antag-1: 43*; OX1R antag-2: -11; TAAR1 agonist: 4; CHO parental Ca: 1; TAAR1 antag: 5

What do the screens show for `O=S1(=O)c2ccc(Br)cc2OCCC2CCCCN21` (stereo not given)?
TAAR1 agonist: 1; TAAR1 antag: -7

Results for Cc1ccc(-c2nn3c(C)nnc3s2)cc1NC(=O)c1cccs1 ?
OX1R antag-1: 12; OX1R antag-2: -18; TAAR1 agonist: 0; CHO parental Ca: -18; TAAR1 antag: -4

What do the screens show for `O=C(N[C@H](Cc1ccccc1)C(=O)N1CCCN(Cc2ccccc2F)CC1)[C@H]1O[C@@H](n2ccc(=O)[nH]c2=O)[C@H](O)[C@@H]1O`?
TAAR1 agonist: 0; TAAR1 antag: -28

How did Cc1nonc1C(=O)N/N=C/c1ccc(O)c(O)c1 do in these assays?
OX1R antag-1: 4; OX1R antag-2: 4; TAAR1 agonist: 3; CHO parental Ca: -5; TAAR1 antag: -7

How did CC(=O)c1cccc(NC(=O)CCS(=O)(=O)c2cccc3nonc23)c1 do in these assays?
OX1R antag-1: 58*; OX1R antag-2: -11; TAAR1 agonist: 6; CHO parental Ca: -3; TAAR1 antag: 0

Results for C/C=C(/C)C(=O)OC(C)(C)[C@@H]1Cc2c(ccc3ccc(=O)oc23)O1 ?
OX1R antag-1: 36; OX1R antag-2: -27; TAAR1 agonist: 7; CHO parental Ca: -17; TAAR1 antag: 10

What do the screens show for `CC(=O)Nc1ccc(S(=O)(=O)N(C)C2CCN(C)CC2)cc1`?
OX1R antag-1: 14; OX1R antag-2: -4; TAAR1 agonist: -1; CHO parental Ca: 8; TAAR1 antag: 2

What do the screens show for `CCc1ccc(Nc2n[n+](-c3ccccc3)c(-c3c(Cl)cccc3Cl)s2)cc1`?
OX1R antag-1: 36; OX1R antag-2: 103*; TAAR1 agonist: 59*; CHO parental Ca: 93*; TAAR1 antag: 92*

How did N#Cc1nc(-c2ccco2)oc1N1CCCC1 do in these assays?
OX1R antag-1: 15; OX1R antag-2: -8; TAAR1 agonist: -2; CHO parental Ca: 1; TAAR1 antag: 0

How did FC(F)(F)c1nc(N2CCCC2)ncc1-c1nnnn1-c1ccc(Cl)cc1 do in these assays?
OX1R antag-1: 50; OX1R antag-2: 61*; TAAR1 agonist: 12; CHO parental Ca: 47*; TAAR1 antag: 6

Results for O=c1cc(C(F)(F)F)[nH]c2c(C(F)(F)F)cccc12 ?
OX1R antag-1: 67*; OX1R antag-2: 0; CHO parental Ca: 8

Results for O=C(NCCc1ccccc1)c1cccs1 ?
OX1R antag-1: 15; OX1R antag-2: -17; TAAR1 agonist: 15; CHO parental Ca: -6; TAAR1 antag: 6

How did CCCc1nnc(NC(=O)Cn2c(=O)sc3ccccc32)s1 do in these assays?
OX1R antag-1: 5; OX1R antag-2: -7; TAAR1 agonist: 46*; CHO parental Ca: -10; TAAR1 antag: 0

Results for CC(=O)Nc1ccc(S(=O)(=O)NC2=C(N3CCN(Cc4ccccc4)CC3)C(=O)c3ccccc3C2=O)cc1 ?
OX1R antag-1: 34; OX1R antag-2: -18; TAAR1 agonist: 10; CHO parental Ca: -17; TAAR1 antag: 37

Results for O=C(Nc1cccc(Cl)c1)Nc1cccc(Cl)c1 ?
OX1R antag-1: 92*; OX1R antag-2: 39*; TAAR1 agonist: 15; CHO parental Ca: 74*; TAAR1 antag: 42

Results for O=C1c2cc(S(=O)(=O)NCCCO)ccc2-c2ccc(S(=O)(=O)NCCCO)cc21 ?
OX1R antag-1: 54*; OX1R antag-2: 1; TAAR1 agonist: 10; CHO parental Ca: 4; TAAR1 antag: 6

How did NC(=O)c1ccc(SCC(=O)OCC(=O)N2CCCCC2)c([N+](=O)[O-])c1 do in these assays?
OX1R antag-1: 63*; OX1R antag-2: -3; TAAR1 agonist: 1; CHO parental Ca: 22; TAAR1 antag: -29

What do the screens show for `Cc1csc(=O)n1CC(=O)OCC(=O)NNC(=O)c1ccc([N+](=O)[O-])cc1`?
OX1R antag-1: 76*; OX1R antag-2: -1; TAAR1 agonist: 1; CHO parental Ca: 0; TAAR1 antag: -17

How did O=C(C1CCCN(S(=O)(=O)c2cccc3nsnc23)C1)N1CC=C(c2ccccc2)CC1 (stereo not given) do in these assays?
OX1R antag-1: 34; OX1R antag-2: -14; TAAR1 agonist: 10; CHO parental Ca: 21; TAAR1 antag: 50*

How did Cc1ccc(S(=O)(=O)N2CCCCC2)cc1NCC(=O)Nc1ccc(Br)cc1F do in these assays?
TAAR1 agonist: 7; TAAR1 antag: 57*

What do the screens show for `Cc1nn(-c2ccccc2)c(C)c1NC(=O)COC(=O)c1cccc(OC(F)F)c1`?
OX1R antag-1: 13; OX1R antag-2: -17; TAAR1 agonist: 15; CHO parental Ca: -1; TAAR1 antag: 55*

How did Cc1csc(=O)n1CC(=O)OCc1nnc(-c2ccc([N+](=O)[O-])cc2)o1 do in these assays?
OX1R antag-1: 37*; OX1R antag-2: 1; TAAR1 agonist: 7; CHO parental Ca: -2; TAAR1 antag: 0

Results for CCc1c(C(=O)Nc2ccc(OC)c(Cl)c2)[nH]c(C)c1C(C)=O ?
OX1R antag-1: 89*; OX1R antag-2: 50*; TAAR1 agonist: 15; CHO parental Ca: 32*; TAAR1 antag: 20

What do the screens show for `Nc1ccc(CCNc2ncnc3c2ncn3[C@@H]2O[C@H](CO)[C@@H](O)[C@H]2O)cc1`?
OX1R antag-1: 24; OX1R antag-2: -8; TAAR1 agonist: 0; CHO parental Ca: -4; TAAR1 antag: -3

Results for COC(=O)C1=C(C)N(Cc2ccccc2C(F)(F)F)C(=NCC2CC2)NC1c1cccc(F)c1 (stereo not given) ?
TAAR1 agonist: 13; TAAR1 antag: -16

Results for Cc1ccc(-c2csc(C(O)c3ccc(F)c(F)c3)n2)cc1C (stereo not given) ?
TAAR1 agonist: 1; TAAR1 antag: -9

How did O=[N+]([O-])C1C(c2ccccc2)=NOC1c1ccccc1O (stereo not given) do in these assays?
OX1R antag-1: 12; OX1R antag-2: -11; TAAR1 agonist: 0; CHO parental Ca: 8; TAAR1 antag: 1

How did CCN(CC(=O)NC(C)(C)C)C(=O)c1ccc2c(c1)S(=O)(=O)c1ccccc1C2=O do in these assays?
OX1R antag-1: 56*; OX1R antag-2: -29; TAAR1 agonist: 2; CHO parental Ca: -24; TAAR1 antag: -1
